Assay [1] is described as follows: Mean graph midpoint for growth inhibition of all human cancer cells was determined. The format is functional, Cancer cell lines. Further details: unit: µM. Put shortly: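 Average of GI50 values over about 55 cell lines from the 48-h sulforhodamine B growth assay. Test range was 10^-4 to 10^-8 M, and values beyond it were set to those limits. Compounds with a first MGM of 10 μM or less were tested a second time and a standard deviation was calculated.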

For the next assay, the system named is SF-539. The assay can be described thus: Antiproliferative activity against human CNS SF-539 cell line. The format is functional. The essentials:
(§1)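 Adherent lines grown in RPMI 1640 with 5% fetal bovine serum and 2 mM L-glutamine, plated at 5000–40 000 cells/well and preincubated 24 h. Five drug concentrations were added for 48 h at 37 °C. Cells were fixed with cold TCA (10% final), stained with sulforhodamine B, and read at 515 nm. GI50 is the concentration giving 50% reduction in net protein increase relative to time-zero wells.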

For a further assay, the system named is SN12C. The assay can be described thus: Antiproliferative activity against human renal SN12C cell line. The format is functional. Put shortly: as §1
The test system of the next assay is CCRF-CEM. The assay can be described thus: Antiproliferative activity against human leukemia CCRF-CEM cell line. Type of assay: functional. The essentials: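 Suspension leukemia line grown in RPMI 1640 with 5% fetal bovine serum and 2 mM L-glutamine and preincubated 24 h. Drug was given at five concentrations for 48 h at 37 °C. Settled cells were fixed with 80% TCA (16% final), stained with sulforhodamine B, and read at 515 nm. GI50 was set at 50% reduction in net protein increase versus time-zero wells.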

The next assay deals with HCT-116. The assay can be described thus: Antiproliferative activity against human colon HCT116 cell line. The format is functional. The essentials: as §1
The next assay has as its system UACC-62. The assay can be described thus: Antiproliferative activity against human melanoma UACC-62 cell line. Type of assay: functional. Put shortly: as §1
For assay [2], the system named is MDA-MB-435 (Homo sapiens). The assay can be described thus: Antiproliferative activity against human breast MDA-MB-435 cell line.
A further assay relates to DU-145. The assay can be described thus: Antiproliferative activity against human prostate DU-145 cell line. Type of assay: functional. The essentials: as §1
In another assay the test system is OVCAR-3. The assay can be described thus: Antiproliferative activity against human ovarian OVCAR-3 cell line. Type of assay: functional. Put shortly: as §1
The next assay has as its target Tubulin (Bos taurus, UniProt Q6B856+Q862F3). Briefly: Inhibition of tubulin polymerization was determined at 1.2 mg/mL concentration. Type of assay: functional.
In another assay the test system is HOP-62. The assay can be described thus: Antiproliferative activity against human lung HOP-62 cell line. The format is functional. Put shortly: as §1

Chain of Tubulin (Q6B856 whole entry): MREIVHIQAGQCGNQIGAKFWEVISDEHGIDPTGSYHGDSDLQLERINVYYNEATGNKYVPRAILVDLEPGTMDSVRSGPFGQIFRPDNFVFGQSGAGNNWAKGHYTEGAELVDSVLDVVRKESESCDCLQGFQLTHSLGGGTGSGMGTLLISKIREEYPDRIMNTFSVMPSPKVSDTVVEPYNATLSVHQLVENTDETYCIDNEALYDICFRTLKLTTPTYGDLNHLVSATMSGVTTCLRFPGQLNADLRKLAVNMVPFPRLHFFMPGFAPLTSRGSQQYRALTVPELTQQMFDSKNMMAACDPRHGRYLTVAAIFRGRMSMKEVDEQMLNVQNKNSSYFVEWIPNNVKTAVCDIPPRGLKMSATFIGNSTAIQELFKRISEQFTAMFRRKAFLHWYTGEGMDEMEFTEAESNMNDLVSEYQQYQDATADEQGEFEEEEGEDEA
Chain of Tubulin (Q862F3 whole entry): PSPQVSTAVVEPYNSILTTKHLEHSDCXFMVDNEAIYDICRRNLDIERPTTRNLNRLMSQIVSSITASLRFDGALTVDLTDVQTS

Take `O=C(NCCc1ccc(F)cc1)c1cc(/C=C\c2cc(O)ccc2O)ccc1O`: the MGM in assay [1] is 3.5. Further, the GI50 (in general, the concentration giving 50% growth inhibition) turned out to be 3800 nM with SF-539; 4000 nM in the assay with SN12C; 1300 nM in the assay on CCRF-CEM; 3800 nM in the assay on HCT-116; 2300 nM in the assay on UACC-62; 12900 nM in [2]. For the same molecule, the results for the GI50 with DU-145, with OVCAR-3 and in the assay on HOP-62 were 15200 nM, 2100 nM and 6300 nM, respectively. Besides, half-maximal inhibition against Tubulin (IC50) required 4200 nM.

`O=C(NCCc1ccc(F)cc1)c1cc(CCc2cc(O)ccc2O)ccc1O` yielded an MGM in [1] of 2.8. Moreover, the GI50 came to 1800 nM with SF-539; 2100 nM with SN12C; 400 nM in the assay with CCRF-CEM; 1000 nM in the assay on HCT-116; 2800 nM in the assay with UACC-62; 2300 nM in assay [2]. Also, the GI50 in the assay on DU-145 amounted to 8000 nM; with OVCAR-3, 1000 nM; in the assay on HOP-62 it was 2600 nM. Moreover, the midpoint of inhibition on Tubulin, the IC50, lay at 9700 nM.

Source of the values: ChEMBL document CHEMBL1136777, “Synthesis, anticancer activity, and inhibition of tubulin polymerization by conformationally restricted analogues of lavendustin A” (J Med Chem, 2003).
